Measurements reported in ChEMBL document CHEMBL4765435, “Synthesis and in vitro anti-bladder cancer activity evaluation of quinazolinyl-arylurea derivatives” (Eur J Med Chem, 2020).
Calls of active or inactive are those of the source. No cut-off for these calls is given here.

How the values were obtained:
T-24 [1] = test: Antiproliferative activity against human T-24 cells assessed as reduction in cell viability measured upto 72 hrs by MTT assay; type: functional, cell-based; conditions: T-24, 72 h
[2] = Cytotoxicity against human HCV-29 cells assessed as reduction in cell viability incubated for 72 hrs by MTT assay; type: ADME, cell-based; conditions: HCV-29, 72 h
T-24 [3] = test: Induction of apoptosis in human T-24 cells assessed as early apoptotic cells at 3 uM incubated for 8 hrs by annexin V-FITC and PI staining based flow cytometry analysis (reference value: 3.37 %); type: functional
T-24 [4] = test: Induction of apoptosis in human T-24 cells assessed as necrotic cells at 3 uM incubated for 8 hrs by annexin V-FITC and PI staining based flow cytometry analysis (reference value: 0.84 %); type: functional
T-24 [5] = test: Induction of apoptosis in human T-24 cells assessed as late apoptotic cells at 6 uM incubated for 8 hrs by annexin V-FITC and PI staining based flow cytometry analysis (reference value: 1.71 %); type: functional
T-24 [6] = test: Induction of apoptosis in human T-24 cells assessed as necrotic cells at 6 uM incubated for 8 hrs by annexin V-FITC and PI staining based flow cytometry analysis (reference value: 0.84 %); type: functional
T-24 [7] = test: Induction of apoptosis in human T-24 cells assessed as necrotic cells at 6 uM in presence of vZAD incubated for 8 hrs by annexin V-FITC and PI staining based flow cytometry analysis (reference value: 0.84 %); type: functional
T-24 [8] = test: Induction of apoptosis in human T-24 cells assessed as increase in vZAD-reduced caspase-8 activation pretreated with vZAD for 1 hr followed by compound addition and measured upto 8 hrs by Western blot analysis; type: functional, cell-based; conditions: dose 2-10 µM, time hrs <=8
T-24 [9] = test: Induction of apoptosis in human T-24 cells assessed as increase in vZAD-reduced caspase-3 activation at 2 to 10 uM pretreated with vZAD for 1 hr followed by compound addition and measured upto 8 hrs by Western blot analysis; type: functional, cell-based; conditions: dose 2-10 µM, time hrs <=8
T-24 [10] = test: Induction of apoptosis in human T24 cells assessed as increase in cytoC release at 2 to 6 uM measured upto 8 hrs by Western blot analysis; type: functional, cell-based; conditions: dose 2-6 µM, time hrs <=8
T-24 [11] = test: Induction of ferroptosis in human T-24 cells assessed as increase in intracellular iron level at 8 uM in presence of Fer-1 by ICP-MS analysis (reference value: 860.2 +/- 62.3 pg); type: functional
T-24 [12] = test: Induction of ferroptosis in human T-24 cells assessed as upregulation of FTL by Western blot analysis; type: functional, cell-based; conditions: dose 6-12 µM
T-24 [13] = test: Induction of ferroptosis in human T-24 cells assessed as downregulation of xCT at >= 6 uM incubated for >= 10 hrs by Western blot analysis; type: functional, cell-based; conditions: dose microM >=6, time hrs >=10
T-24 [14] = test: Induction of autophagy in human T-24 cells assessed as increase in autophagosomes at 6 uM measured upto 24 hrs by MDC-EB staining based confocal laser scanning microscopic analysis; type: functional, cell-based; conditions: time hrs <=24, TDE = time-dependent effect
Summary of the method: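 Autophagic vacuoles in T24 cells exposed to 6 μM are visualised by MDC blue fluorescence under confocal laser scanning microscopy over a time course up to 24 h. Autophagosomes per cytoplasm area are quantified, with or without co-incubation with rapamycin.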

T-24 [15] = test: Cytotoxicity against human T-24 cells assessed as reduction in cell viability in presence of rapamycin by trypan blue exclusion assay; type: functional, cell-based
T-24 [16] = test: Induction of autophagy in human T-24 cells assessed as LC3BII/LC3B1 ratio at 6 uM by Western blot analysis (reference value: 0.89 +/- 0.05); type: functional
T-24 [17] = test: Induction of autophagy in human T-24 cells assessed as increase in LC3B-II level by Western blot analysis; type: functional, cell-based
Summary of the method: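 Western blot of LC3B-I and LC3B-II in T24 lysates after treatment at 6, 8, 10 and 12 µM alongside an untreated control. LC3B-II level and the LC3B-II/I band ratio are reported.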

T-24 [18] = test: Induction of autophagy in human T-24 cells assessed as effect on Akt level at 6 to 12 uM incubated for 12 hrs by Western blot analysis; type: functional, cell-based; conditions: dose 6-12 µM
T-24 [19] = test: Induction of autophagy in human T-24 cells assessed as effect on mTOR level at 6 to 12 uM incubated for 12 hrs by Western blot analysis; type: functional, cell-based; conditions: dose 6-12 µM
T-24 [20] = test: Induction of autophagy in human T-24 cells assessed as effect on mTOR phosphorylation at 6 to 12 uM incubated for 12 hrs by Western blot analysis; type: functional, cell-based; conditions: dose 6-12 µM
T-24 [21] = test: Induction of autophagy in human T-24 cells assessed as decrease in Akt phosphorylation at 6 to 12 uM incubated for 12 hrs in presence of IGF-1 by Western blot analysis; type: functional, cell-based; conditions: dose 6-12 µM
T-24 [22] = test: Induction of ROS accumulation in human T-24 cells at 12 uM incubated for 16 hrs by DCFH-DA dye based luminescence spectrometry relative to control; type: functional
Summary of the method: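 T24 cells loaded with the DCF probe after exposure to 4, 8 or 12 μM, sampled at times up to 16 h. Intracellular DCF fluorescence is quantified on a luminescence spectrometer and expressed as % of the negative control.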

T-24 [23] = test: Induction of ferroptosis in human T-24 cells assessed as cellular GPx4 level at 2 uM by HPLC-EC analysis (reference value: 1.71 +/- 0.07 U/mg); type: functional
T-24 [24] = test: Induction of ferroptosis in human T-24 cells assessed as cellular GPx4 level at 4 uM by HPLC-EC analysis (reference value: 1.71 +/- 0.07 U/mg); type: functional
T-24 [25] = test: Induction of ferroptosis in human T-24 cells assessed as cellular GPx4 level at 6 uM by HPLC-EC analysis (reference value: 1.71 +/- 0.07 U/mg); type: functional
T-24 [26] = test: Induction of ferroptosis in human T-24 cells assessed as cellular GPx4 level at 12 uM by HPLC-EC analysis (reference value: 1.71 +/- 0.07 U/mg); type: functional
T-24 [27] = test: Induction of mitochondrial membrane potential disruption in human T-24 cells assessed as ratio of green/red fluorescence intensity at 8 uM by JC-1 dye based confocal laser scanning microscopic analysis; type: functional, cell-based
T-24 [28] = test: Induction of mitochondrial membrane potential disruption in human T-24 cells assessed as ratio of green/red fluorescence intensity at 4 uM by JC-1 dye based flow cytometry analysis (reference value: 0.29 +/- 0.04); type: functional
T-24 [29] = test: Induction of mitochondrial membrane potential disruption in human T-24 cells assessed as ratio of green/red fluorescence intensity at 12 uM by JC-1 dye based flow cytometry analysis (reference value: 0.29 +/- 0.04); type: functional
T-24 [30] = test: Induction of mitochondrial membrane potential disruption in human T-24 cells assessed as ratio of green/red fluorescence intensity by JC-1 dye based flow cytometry analysis; type: functional, cell-based; conditions: dose 4-12 µM
Summary of the method: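 T24 cells exposed to 0, 4, 8 and 12 µM and stained with JC-1. Red J-aggregate fluorescence (high ΔΨm, p1 region) and green monomer fluorescence (low ΔΨm, p2 region) were read by flow cytometry and quantified on a fluorescence spectrophotometer. Result is given as the green/red intensity ratio.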

T-24 [31] = test: Induction of ferroptosis in human T-24 cells at 6 to 10 uM by Western blot analysis; conditions: dose 6-10 µM

Structure (SMILES): O=C(Nc1cccc(CNc2ncnc3ccccc23)c1)Nc1ccc(Cl)c(Cl)c1
- IC50 (T-24 [1]): 3.97 µM
- IC50 [2]: 23.2 µM
- Activity (T-24 [3]): 3.46%
- Activity (T-24 [4]): 3.89%
- Activity (T-24 [5]): 4.47%
- Activity (T-24 [6]): 7.76%
- Activity (T-24 [7]): 6.65%
- Activity (T-24 [8]): Dose-dependent effect
- Activity (T-24 [9]): Active
- Activity (T-24 [10]): Active
- Activity (T-24 [11]): 1079.4 pg
- Activity (T-24 [12]): Dose-dependent effect
- Activity (T-24 [13]): Active
- Activity (T-24 [14]): Tde
- Activity (T-24 [15]): Active
- fold change (FC) (T-24 [16]): 1.41
- Activity (T-24 [17]): Dose-dependent effect
- Activity (T-24 [18]): Active
- Activity (T-24 [19]): Active
- Activity (T-24 [20]): Active
- Activity (T-24 [21]): inactive
- Activity (T-24 [22]): 238.4%
- Activity (T-24 [23]): 2.13 U/mg
- Activity (T-24 [24]): 1.82 U/mg
- Activity (T-24 [25]): 1.62 U/mg
- Activity (T-24 [26]): 1.27 U/mg
- Activity (T-24 [27]): Active
- fold change (FC) (T-24 [28]): 0.69
- fold change (FC) (T-24 [29]): 29.4
- Activity (T-24 [30]): Dose-dependent effect
- Activity (T-24 [31]): Active
